Measurements as given in ChEMBL document CHEMBL4190391 (J Med Chem, 2018).

Tests used:
Protease = Protease (Human immunodeficiency virus 1, UniProt Q9YQ12); test: Inhibition of wild type HIV-1 NL4-3 protease expressed in Escherichia coli Rosetta (DE3)pLysS using Ac-Thr-Ile-Nle-Nle-Gln-Arg-NH2 as substrate by fluorescence assay
[1] = tested on: Human immunodeficiency virus 1; test: Antiviral activity against HIV-1 LAI infected in human MT2 cells; format: functional, organism-based; conditions: Human immunodeficiency virus 1, LAI
[2] = tested on: Human immunodeficiency virus 1; test: Antiviral activity against ATV resistant HIV1 harboring protease L23I/E34Q/K43I/M46I/I50L/G51A/L63P/A71V/V82A/T91A mutant infected in human MT4 cells assessed as reduction in p24 Gag protein production after 7 days by chemiluminescent enzyme immunoassay; format: functional, organism-based; conditions: Human immunodeficiency virus 1, MT4, 168 h
Method in brief: (§1)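 Variants had been selected by passaging HIV-1 NL4-3 in MT-4 cells under increasing PI concentrations (up to 5 μM). Assays were run in duplicate; values are means (± S.D.) of two independent experiments.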

[3] = tested on: Human immunodeficiency virus 1; test: Antiviral activity against APV resistant HIV1 harboring protease L10F/M46I/I50V/I85V mutant infected in human MT4 cells assessed as reduction in p24 Gag protein production after 7 days by chemiluminescent enzyme immunoassay; format: functional, organism-based; conditions: Human immunodeficiency virus 1, MT4, 168 h; method in brief: as §1
[4] = tested on: Human immunodeficiency virus 1; test: Antiviral activity against LPV resistant HIV1 harboring protease L10F/[…]I54V/V82A mutant infected in human MT4 cells assessed as reduction in p24 Gag protein production after 7 days by chemiluminescent enzyme immunoassay; format: functional, organism-based; conditions: Human immunodeficiency virus 1, MT4, 168 h; method in brief: as §1
[5] = tested on: Human immunodeficiency virus 1; test: Resistance index, ratio of EC50 for antiviral activity against ATV resistant HIV1 harboring protease L23I/E34Q/K43I/M46I/I50L/G51A/L63P/A71V/V82A/T91A mutant infected in human MT4 cells to EC50 for antiviral activity against wild type HIV1 NL4-3 infected in human MT4 cells; format: functional
[6] = tested on: Human immunodeficiency virus 1; test: Resistance index, ratio of EC50 for antiviral activity against LPV resistant HIV1 harboring protease L10F/[…]I54V/V82A mutant infected in human MT4 cells to EC50 for antiviral activity against wild type HIV1 NL4-3 infected in human MT4 cells; format: functional
[7] = tested on: Human immunodeficiency virus 1; test: Resistance index, ratio of EC50 for antiviral activity against APV resistant HIV1 harboring protease L10F/M46I/I50V/I85V mutant infected in human MT4 cells to EC50 for antiviral activity against wild type HIV1 NL4-3 infected in human MT4 cells; format: functional
[8] = tested on: Human immunodeficiency virus 1; test: Antiviral activity against wild type HIV1 NL4-3 infected in human MT4 cells assessed as reduction in p24 Gag protein production after 7 days by chemiluminescent enzyme immunoassay; format: functional, organism-based; conditions: Human immunodeficiency virus 1, NL4-3, MT4, 168 h

Chain of Protease (Q9YQ12 whole entry): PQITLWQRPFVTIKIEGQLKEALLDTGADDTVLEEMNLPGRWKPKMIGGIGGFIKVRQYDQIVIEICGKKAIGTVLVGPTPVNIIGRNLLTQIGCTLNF

SMILES | Ki (Protease) [nM] | IC50 [1] [nM] | EC50 [2] [nM] | EC50 [3] [nM] | EC50 [4] [nM] | Ratio EC50 [5] | Ratio EC50 [6] | Ratio EC50 [7] | EC50 [8] [nM]
CC(C)CN(C[C@@H](O)[C@H](Cc1ccccc1)NC(=O)O[C@@H]1C[C@@H]2CO[C@@H]3OCC[C@H]1[C@H]23)S(=O)(=O)c1ccc2nc(NC3CC3)sc2c1 | 0.5 | 0.9 | – | – | – | – | – | – | –
COC[C@@H]1C[C@@H]2[C@H]3[C@H](CO[C@H]3O1)C[C@@H]2OC(=O)N[C@@H](Cc1ccccc1)[C@H](O)CN(CC(C)C)S(=O)(=O)c1ccc(OC)cc1 | 0.09 | 248 | – | – | – | – | – | – | –
Cc1cccc(C)c1OCC(=O)N[C@@H](Cc1ccccc1)[C@@H](O)C[C@H](Cc1ccccc1)NC(=O)[C@H](C(C)C)N1CCCNC1=O [LOPINAVIR] | – | – | > 1000 | 390 | > 1000 | – | – | – | –
COc1ccc(S(=O)(=O)N(CC(C)C)C[C@@H](O)[C@H](Cc2ccccc2)NC(=O)O[C@H]2C[C@H]3CO[C@H]4OCC[C@@H]2[C@@H]34)cc1 | 0.045 | 31 | – | – | – | – | – | – | –
CC(C)CN(C[C@@H](O)[C@H](Cc1ccccc1)NC(=O)O[C@H]1CC2CO[C@H]3OCC[C@@H]1[C@@H]23)S(=O)(=O)c1ccc2nc(NC3CC3)sc2c1 (stereo partly specified) | 0.01 | 1.4 | – | – | – | – | – | – | –
COc1ccc(S(=O)(=O)N(CC(C)C)C[C@@H](O)[C@H](Cc2ccccc2)NC(=O)O[C@@H]2C[C@@H]3CO[C@@H]4OCC[C@H]2[C@H]34)cc1 | 0.008 | 9 | – | – | – | – | – | – | –
COc1ccc(S(=O)(=O)N(CC(C)C)C[C@@H](O)[C@H](Cc2ccccc2)NC(=O)O[C@H]2C[C@@H]3CO[C@@H]4OC[C@H]2[C@H]34)cc1 | 0.05 | 21 | – | – | – | – | – | – | –
COc1ccc(S(=O)(=O)N(CC(C)C)C[C@@H](O)[C@H](Cc2ccccc2)NC(=O)O[C@@H]2C[C@@H]3CO[C@@H]4CCC[C@H]2[C@H]34)cc1 | 4.55 | > 1000 | – | – | – | – | – | – | –
COC(=O)N[C@H](C(=O)N[C@@H](Cc1ccccc1)[C@@H](O)CN(Cc1ccc(-c2ccccn2)cc1)NC(=O)[C@@H](NC(=O)OC)C(C)(C)C)C(C)(C)C [ATAZANAVIR] | – | – | > 1000 | 70 | 29 | >303 | 9 | 21 | 3.3
COc1ccc(S(=O)(=O)N(CC(C)C)C[C@@H](O)[C@H](Cc2ccccc2)NC(=O)O[C@H]2C[C@H]3CCO[C@H]4OC[C@@H]2[C@@H]34)cc1 | 0.005 | 29 | – | – | – | – | – | – | –
COc1ccc(S(=O)(=O)N(CC(C)C)C[C@@H](O)[C@H](Cc2ccccc2)NC(=O)O[C@H]2C[C@H]3CO[C@H]4O[C@H](C)C[C@@H]2[C@@H]34)cc1 | 0.05 | 130 | – | – | – | – | – | – | –
CC(C)CN(C[C@@H](O)[C@H](Cc1cc(F)cc(F)c1)NC(=O)O[C@H]1CC2CO[C@H]3OCC[C@@H]1[C@@H]23)S(=O)(=O)c1ccc2nc(NC3CC3)sc2c1 (stereo partly specified) | 0.012 | 0.023 | 1.5 | 0.32 | 2 | 1 | 2 | 0.3 | 2
CC(C)CN(C[C@@H](O)[C@H](Cc1ccccc1)NC(=O)O[C@H]1CO[C@H]2OCC[C@H]21)S(=O)(=O)c1ccc(N)cc1 | – | – | 24 | – | – | – | – | – | –
COc1ccc(S(=O)(=O)N(CC(C)C)C[C@@H](O)[C@H](Cc2ccccc2)NC(=O)O[C@H]2C[C@H]3CO[C@H]4CCC[C@@H]2[C@@H]34)cc1 | 0.45 | > 1000 | – | – | – | – | – | – | –
CC(C)CN(C[C@@H](O)[C@H](Cc1ccccc1)NC(=O)O[C@H]1CCOC1)S(=O)(=O)c1ccc(N)cc1 | – | – | > 1000 | > 1000 | 190 | 11 | 2 | >11 | 87
CC(C)CN(C[C@@H](O)[C@H](Cc1cc(F)cc(F)c1)NC(=O)O[C@@H]1C[C@@H]2CO[C@@H]3OCC[C@H]1[C@H]23)S(=O)(=O)c1ccc2nc(NC3CC3)sc2c1 | 0.002 | 0.027 | 0.6 | 0.3 | 2 | 0.3 | 1 | 0.2 | 1.2
